Results from ChEMBL document CHEMBL1949524, “Chiral indolo[3,2-f][3]benzazecine-type dopamine receptor antagonists: synthesis and activity of racemic and enantiopure derivatives” (J Med Chem, 2011).
Calls of active or inactive are those of the source. The rule behind the calls is not given here.

Key:
D(4) dopamine receptor = biological target: T1, D(4) dopamine receptor (Homo sapiens, UniProt P21917); test: Displacement of [3H]spiperone from human dopamine D4.4 receptor expressed in CHO cells; format: cell-based
T1 sequence (P21917 whole entry): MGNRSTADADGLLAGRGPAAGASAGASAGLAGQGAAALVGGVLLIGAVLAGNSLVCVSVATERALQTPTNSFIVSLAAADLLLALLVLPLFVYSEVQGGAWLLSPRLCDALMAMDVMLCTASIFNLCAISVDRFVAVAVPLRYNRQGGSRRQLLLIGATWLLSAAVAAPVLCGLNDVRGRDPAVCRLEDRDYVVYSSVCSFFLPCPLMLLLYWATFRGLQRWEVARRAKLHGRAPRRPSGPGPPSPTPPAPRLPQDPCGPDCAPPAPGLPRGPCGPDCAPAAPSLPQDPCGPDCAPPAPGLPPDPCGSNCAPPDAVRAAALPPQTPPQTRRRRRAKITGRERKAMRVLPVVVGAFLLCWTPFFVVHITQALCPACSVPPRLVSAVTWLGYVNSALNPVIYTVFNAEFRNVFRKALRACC
Summary of the method: (§1)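 Radioligand binding at human receptors, with Ki as the read-out. Ki is the mean (±SEM) of two to three experiments, each run in triplicate.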

D(3) dopamine receptor = D(3) dopamine receptor (Homo sapiens, UniProt P35462); test: Displacement of [3H]spiperone from human dopamine D3 receptor expressed in human HEK293 cells; format: cell-based; summary of the method: as §1
D(1B) dopamine receptor = D(1B) dopamine receptor (Homo sapiens, UniProt P21918); test: Displacement of [3H]SCH23390 from human dopamine D5 receptor expressed in human HEK293 cells; format: cell-based; summary of the method: as §1
D(1A) dopamine receptor [1] = biological target: T2, D(1A) dopamine receptor (Homo sapiens, UniProt P21728); test: Antagonist activity at human dopamine D1 receptor expressed in HEK293 cells assessed as inhibition of SKF38393-induced Ca2+ influx by fluorescence analysis; format: functional, cell-based
Summary of the method: (§2)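 HEK293 cells stably expressing the relevant dopamine receptor were loaded with a fluorescent dye and preincubated with rising concentrations of test compound. Agonist was then added: SKF 38393 for D1, quinpirole for D2. Ca2+-induced fluorescence was read on a microplate reader.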

D(1A) dopamine receptor [2] = biological target: T2, D(1A) dopamine receptor; test: Displacement of [3H]SCH23390 from human dopamine D1 receptor expressed in human HEK293 cells; format: cell-based; summary of the method: as §1
D(2) dopamine receptor [3] = biological target: T3, D(2) dopamine receptor (Homo sapiens, UniProt P14416); test: Displacement of [3H]spiperone from human dopamine D2L receptor expressed in human HEK293 cells; format: cell-based; summary of the method: as §1
D(2) dopamine receptor [4] = biological target: T3, D(2) dopamine receptor; test: Antagonist activity at human dopamine D2L receptor expressed in HEK293 cells assessed inhibition of as quinpirole-induced Ca2+ influx by fluorescence analysis; format: functional, cell-based; summary of the method: as §2

T3 sequence (P14416 whole entry): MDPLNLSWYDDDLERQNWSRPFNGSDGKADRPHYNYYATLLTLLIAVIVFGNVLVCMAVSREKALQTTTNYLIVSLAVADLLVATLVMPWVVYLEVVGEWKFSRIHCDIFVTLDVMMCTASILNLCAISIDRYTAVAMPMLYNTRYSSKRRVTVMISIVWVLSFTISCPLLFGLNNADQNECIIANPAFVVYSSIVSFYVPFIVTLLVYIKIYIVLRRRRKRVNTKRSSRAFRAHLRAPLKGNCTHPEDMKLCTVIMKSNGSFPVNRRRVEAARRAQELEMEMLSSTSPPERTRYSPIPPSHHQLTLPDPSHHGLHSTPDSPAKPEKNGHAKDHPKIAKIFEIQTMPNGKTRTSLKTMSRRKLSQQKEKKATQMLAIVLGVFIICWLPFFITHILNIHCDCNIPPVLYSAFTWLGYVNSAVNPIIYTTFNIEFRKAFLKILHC
Sequence of D(1B) dopamine receptor (P21918 whole entry): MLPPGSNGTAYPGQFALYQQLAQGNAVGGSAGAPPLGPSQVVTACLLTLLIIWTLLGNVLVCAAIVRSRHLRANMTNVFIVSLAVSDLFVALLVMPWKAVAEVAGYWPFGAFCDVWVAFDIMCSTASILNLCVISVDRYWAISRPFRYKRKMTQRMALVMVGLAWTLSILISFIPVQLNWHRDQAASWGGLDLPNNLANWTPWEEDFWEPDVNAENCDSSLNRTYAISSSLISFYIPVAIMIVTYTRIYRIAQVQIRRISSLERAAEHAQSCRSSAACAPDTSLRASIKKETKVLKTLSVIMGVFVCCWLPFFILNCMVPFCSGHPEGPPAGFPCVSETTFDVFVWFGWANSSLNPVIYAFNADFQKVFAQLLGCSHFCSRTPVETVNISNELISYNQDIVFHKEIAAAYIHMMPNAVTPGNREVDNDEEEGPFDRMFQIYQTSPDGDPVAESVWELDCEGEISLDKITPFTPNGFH
T2 sequence (P21728 whole entry): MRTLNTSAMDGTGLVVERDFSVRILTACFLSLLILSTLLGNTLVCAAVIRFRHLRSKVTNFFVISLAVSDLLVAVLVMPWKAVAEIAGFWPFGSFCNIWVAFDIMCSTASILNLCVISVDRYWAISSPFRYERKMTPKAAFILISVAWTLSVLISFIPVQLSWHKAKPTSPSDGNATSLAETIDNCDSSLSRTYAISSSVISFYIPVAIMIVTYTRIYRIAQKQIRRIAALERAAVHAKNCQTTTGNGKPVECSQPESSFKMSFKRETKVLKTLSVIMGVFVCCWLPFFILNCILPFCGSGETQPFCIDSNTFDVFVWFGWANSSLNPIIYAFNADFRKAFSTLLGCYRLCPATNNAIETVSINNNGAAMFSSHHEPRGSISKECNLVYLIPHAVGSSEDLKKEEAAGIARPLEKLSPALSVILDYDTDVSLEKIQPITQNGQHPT
Sequence of D(3) dopamine receptor (P35462 whole entry): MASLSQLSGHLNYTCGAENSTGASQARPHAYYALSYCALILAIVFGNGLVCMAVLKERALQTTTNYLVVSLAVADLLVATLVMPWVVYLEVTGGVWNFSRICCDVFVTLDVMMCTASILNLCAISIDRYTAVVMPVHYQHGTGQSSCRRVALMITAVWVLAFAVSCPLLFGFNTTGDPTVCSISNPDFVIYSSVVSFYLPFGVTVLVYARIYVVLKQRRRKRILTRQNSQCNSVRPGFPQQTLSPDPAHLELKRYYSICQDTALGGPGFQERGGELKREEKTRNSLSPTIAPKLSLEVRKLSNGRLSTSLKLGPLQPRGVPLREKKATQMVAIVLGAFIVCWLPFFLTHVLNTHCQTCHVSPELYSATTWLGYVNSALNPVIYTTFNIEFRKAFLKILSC

| Ki (D(4) dopamine receptor) [nM] | Ki (D(3) dopamine receptor) [nM] | Ki (D(1B) dopamine receptor) [nM] | inhibition (D(1A) dopamine receptor [1]) | Ki (D(1A) dopamine receptor [2]) [nM] | Ki (D(2) dopamine receptor [3]) [nM] | inhibition (D(2) dopamine receptor [4]) | SMILES |
| --- | --- | --- | --- | --- | --- | --- | --- |
| 408 | 681 | 11.4 | Active | 10.3 | 268 | Active | CN1CCc2ccccc2Cc2[nH]c3ccccc3c2C[C@@H]1CO |
| 4860 | 4680 | 91.4 | Active | 114 | 2920 | Active | CN1CCc2ccccc2Cc2[nH]c3ccccc3c2C[C@H]1CO |
| > 10000 | > 10000 | 389 | Active | 640 | > 10000 | Active | C[C@@H]1Cc2c([nH]c3ccccc23)Cc2ccccc2CCN1C |
| 64.1 | 304 | 4.4 | Active | 6.1 | 85.3 | Active | C[C@H]1Cc2c([nH]c3ccccc23)Cc2ccccc2CCN1C |
| > 10000 | > 10000 | 657 | Active | > 10000 | > 10000 | Active | CN1CCc2ccccc2Cc2[nH]c3ccccc3c2CC1C(=O)O (racemic) |
